The source made the active and inactive calls. No cut-off for these calls is given here.

One data set addresses Cytochrome P450 3A4 (Homo sapiens, UniProt P08684). The data set is described as follows: Prodrug activation assessed as human supersomes CYP3A4-mediated 3,4,5-trimethoxyphenyl 4-(2-oxoimidazolidin-1-yl)benzenesulfonate formation after 4 hrs by HPLC-MS analysis. The data set is classed as ADME. The conditions noted are these: recombinant enzyme.
Data set [1] concerns MCF7. As to the kind of experiment: Antiproliferative activity against human MCF7 cells after 48 hrs by SRB assay. The data set is classed as functional, cell-based. The conditions noted are these: MCF7, 48 h. In short, it runs like this: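 SRB assay run as in the NCI screen with slight modifications. Seeding: HT-29 5.0 x 10^3, M21 3.5 x 10^3, MCF7 7.5 x 10^3 cells; cells preincubated 24 h. Drug in DMSO added at 0.75 to 1.0 x 10^5 nM for 48 h. TCA fixation, sulforhodamine B staining, absorbance 530-565 nm. At least two experiments in triplicate; runs accepted only when relative SD < 10%.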
In general terms: In SRB staining, fixed cells bind dye roughly in proportion to their protein.

Data set [2] relates to MCF7. As to the kind of experiment: Cell cycle arrest in human MCF7 cells assessed as accumulation at G0/G1 phase at 50 nM after 24 hrs by DAPI-staining based FACS analysis (reference value: 65.5%). The data set is classed as functional. For orientation: Flow cytometry measures light scatter and fluorescence of single cells or particles in a stream.
In data set [3] the test system is MDA-MB-468. As to the kind of experiment: Cytotoxicity against human MDA-MB-468 cells after 72 hrs in presence of CYP inhibitor curcumin by SRB assay. In kind it is functional, cell-based. In short, it runs like this: (§1)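 MDA-MB-468 cells co-incubated for 72 h with drug plus a subtoxic concentration of a CYP inhibitor. Viability read by SRB assay: TCA fixation, sulforhodamine B staining, absorbance at 530-565 nm.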

In data set [4] the test system is MDA-MB-231. As to the kind of experiment: Antiproliferative activity against ER/PR/HER2 deficient human MDA-MB-231 cells after 72 hrs in presence of phenol red by SRB assay. The data set is classed as functional, cell-based. In short, it runs like this:
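SRB antiproliferative assay (modified NCI protocol). Cells seeded per well (SK-BR-3, MDA-MB-231, T47D, HT-1080, HT-1080 CYP1A1 and empty-vector: 3.0 x 10^3; MDA-MB-468: 5.0 x 10^3; MCF7: 7.5 x 10^3), preincubated 24 h. DMSO-solubilized drug added at 0.75 to 1.0 x 10^5 nM, then 72 h. Fixed with cold 10% TCA, stained with 0.1% sulforhodamine B, absorbance read at 530-565 nm. At least two experiments, triplicate cultures.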

For data set [5], the system named is MCF7. As to the kind of experiment: Cell cycle arrest in human MCF7 cells assessed as accumulation at subG1 phase at 50 nM after 24 hrs by DAPI-staining based FACS analysis (reference value: 1.4%). The data set is classed as functional.
Data set [6] relates to MDA-MB-468. As to the kind of experiment: Cell cycle arrest in human MDA-MB-468 cells assessed as accumulation at S phase at 50 nM after 24 hrs by DAPI-staining based FACS analysis (reference value: 17%). The data set is classed as functional.
Data set [7] deals with MDA-MB-468. The data set is described as follows: Cytotoxicity against human MDA-MB-468 cells after 72 hrs in presence of CYP1A1 inhibitor tacrine by SRB assay. The data set is classed as functional, cell-based. In outline:
(§2)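 MDA-MB-468 cells (5.0 x 10^3/well) seeded and incubated 24 h. Drug freshly dissolved in DMSO, given at 0.75 to 1.0 x 10^5 nM, together with subtoxic CYP inhibitor, for 72 h. Cells fixed with cold 10% TCA and stained with 0.1% sulforhodamine B. Bound dye taken up in 10 mM Tris, absorbance read at 530-565 nm. At least two experiments, triplicate cultures.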

The subject of data set [8] is MDA-MB-468. The data set is described as follows: Cytotoxicity against human MDA-MB-468 cells after 72 hrs in presence of CYP inhibitor salicylamide by SRB assay. In kind it is functional, cell-based. In outline:
as §1

Data set [9] concerns MDA-MB-231. As to the kind of experiment: Cell cycle arrest in human MDA-MB-231 cells assessed as accumulation at S phase at 50 nM after 24 hrs by DAPI-staining based FACS analysis (reference value: 9.7%). The data set is classed as functional.
For data set [10], the system named is MDA-MB-468. The data set is described as follows: Cytotoxicity against human MDA-MB-468 cells after 72 hrs in presence of CYP1A1 inhibitor capsaicin by SRB assay. In kind it is functional, cell-based. In outline:
as §1

For data set [11], the system named is MDA-MB-468. As to the kind of experiment: Cytotoxicity against human MDA-MB-468 cells after 72 hrs in presence of CYP1A1 inhibitor resveratrol by SRB assay. The data set is classed as functional, cell-based. In outline:
as §2

Data set [12] deals with MDA-MB-468. As to the kind of experiment: Cytotoxicity against human MDA-MB-468 cells after 72 hrs in presence of CYP1A1 inhibitor ketoconazole by SRB assay. The data set is classed as functional, cell-based. In outline: as §2
For a further data set, the target named is T1, Cytochrome P450 1A1 (Homo sapiens, UniProt P04798).
T1 sequence (P04798 whole entry): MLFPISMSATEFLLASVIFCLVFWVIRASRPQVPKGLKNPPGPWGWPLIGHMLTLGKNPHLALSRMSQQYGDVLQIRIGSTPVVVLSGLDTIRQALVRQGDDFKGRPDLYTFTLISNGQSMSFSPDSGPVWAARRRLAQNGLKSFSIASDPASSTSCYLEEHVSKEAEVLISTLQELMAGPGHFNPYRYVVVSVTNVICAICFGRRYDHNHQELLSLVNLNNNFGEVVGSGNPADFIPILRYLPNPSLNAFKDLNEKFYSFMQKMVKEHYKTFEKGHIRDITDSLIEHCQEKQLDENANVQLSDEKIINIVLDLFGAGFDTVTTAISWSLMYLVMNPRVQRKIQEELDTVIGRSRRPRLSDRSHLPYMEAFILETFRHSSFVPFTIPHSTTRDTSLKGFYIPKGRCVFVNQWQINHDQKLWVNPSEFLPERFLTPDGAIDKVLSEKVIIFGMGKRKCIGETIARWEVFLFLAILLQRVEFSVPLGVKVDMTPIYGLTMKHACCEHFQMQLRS
The data set is described as follows: Prodrug activation assessed as human supersomes CYP1A1-mediated 3,4,5-trimethoxyphenyl 4-(2-oxoimidazolidin-1-yl)benzenesulfonate formation after 4 hrs by HPLC-MS analysis. In kind it is ADME. The conditions noted are these: recombinant enzyme.

The test system of data set [13] is MDA-MB-468. As to the kind of experiment: Cell cycle arrest in human MDA-MB-468 cells assessed as accumulation at G0/G1 phase at 50 nM after 24 hrs by DAPI-staining based FACS analysis (reference value: 63.3%). In kind it is functional.
The test system of data set [14] is MDA-MB-468. The data set is described as follows: Cell cycle arrest in human MDA-MB-468 cells assessed as accumulation at subG1 phase at 8 nM after 24 hrs by DAPI-staining based FACS analysis (reference value: 0.2%). The data set is classed as functional.
Data set [15] relates to MCF7. The data set is described as follows: Cell cycle arrest in human MCF7 cells assessed as accumulation at S phase at 8 nM after 24 hrs by DAPI-staining based FACS analysis (reference value: 10.6%). The data set is classed as functional.
The species entered for data set [16] is Homo sapiens. The data set is described as follows: Destabilization of microtubule network in human MDA-MB-231 cells at 8 nM after 24 hrs by fluorescence microscopic analysis. In kind it is cell-based.
Data set [17] has as its system MDA-MB-231. The data set is described as follows: Cell cycle arrest in human MDA-MB-231 cells assessed as accumulation at G0/G1 phase at 8 nM after 24 hrs by DAPI-staining based FACS analysis (reference value: 70.7%). In kind it is functional.
The test system of data set [18] is MDA-MB-468. As to the kind of experiment: Cell cycle arrest in human MDA-MB-468 cells assessed as accumulation at G2/M phase at 8 nM after 24 hrs by DAPI-staining based FACS analysis (reference value: 19.5%). In kind it is functional.
The test system of data set [19] is MCF7. The data set is described as follows: Cell cycle arrest in human MCF7 cells assessed as accumulation at G2/M phase at 8 nM after 24 hrs by DAPI-staining based FACS analysis (reference value: 22.3%). The data set is classed as functional.
The subject of data set [20] is MCF7. The data set is described as follows: Cell cycle arrest in human MCF7 cells assessed as accumulation at G0/G1 phase at 8 nM after 24 hrs by DAPI-staining based FACS analysis (reference value: 65.5%). In kind it is functional.
Data set [21] is filed under the species Homo sapiens. As to the kind of experiment: Destabilization of microtubule network in human MCF7 cells at 8 nM after 24 hrs by fluorescence microscopic analysis. The data set is classed as cell-based.

Sequence of Cytochrome P450 3A4 (P08684 whole entry): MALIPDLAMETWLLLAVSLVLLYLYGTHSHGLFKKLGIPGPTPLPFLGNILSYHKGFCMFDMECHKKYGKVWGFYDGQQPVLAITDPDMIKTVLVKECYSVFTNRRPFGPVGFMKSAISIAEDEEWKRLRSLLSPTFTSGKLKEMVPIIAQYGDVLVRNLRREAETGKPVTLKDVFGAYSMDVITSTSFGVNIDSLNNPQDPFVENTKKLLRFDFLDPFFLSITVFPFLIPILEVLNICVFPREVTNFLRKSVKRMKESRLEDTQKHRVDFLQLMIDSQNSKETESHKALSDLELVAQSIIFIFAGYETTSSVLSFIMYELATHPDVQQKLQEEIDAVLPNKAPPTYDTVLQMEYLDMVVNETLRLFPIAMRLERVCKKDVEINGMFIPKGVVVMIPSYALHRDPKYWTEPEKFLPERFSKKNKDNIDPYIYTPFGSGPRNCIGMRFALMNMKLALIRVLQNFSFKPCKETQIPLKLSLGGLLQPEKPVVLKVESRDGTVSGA

Broadly, the IC50 is the point on the concentration scale where inhibition reaches its midpoint. Take `CCCCN1CCN(c2ccc(S(=O)(=O)Oc3cc(OC)c(OC)c(OC)c3)cc2)C1=O`: the Drug metabolism result at Cytochrome P450 3A4 is “Metabolite_Notdetected”; at Cytochrome P450 1A1 it was “Metabolite_Detected”. The compound further came in with an IC50 in the data set with MCF7 [1] of 10 nM. Moreover, the Activity in the data set with MCF7 [2] worked out at 3.7%; in the data set with MCF7 [5], 4.3%; in the data set with MDA-MB-468 [6] it was 15%; with MDA-MB-231 [9], 9.2%; with MDA-MB-468 [13] it was 13.2%. Also, the result in the data set with MDA-MB-468 [3] and in the data set with MDA-MB-468 [8] was Active. Further, the outcome with MDA-MB-231 [4], in the data set on MDA-MB-468 [7], in the data set on MDA-MB-468 [10], in the data set with MDA-MB-468 [11] and in the data set on MDA-MB-468 [12] was inactive.
With `COc1cc(OS(=O)(=O)c2ccc(N3CCNC3=O)cc2)cc(OC)c1OC`, the Activity with MDA-MB-468 [14] is on record as 1.7%; in the data set with MCF7 [15], 10.7%; in the data set with MDA-MB-231 [17], 7.3%; in the data set with MDA-MB-468 [18], 74.4%; in the data set with MCF7 [19], 44.1%; in the data set on MCF7 [20], 9.6%. In the data set filed under Homo sapiens [16], the result was inactive. In the data set filed under Homo sapiens [21], the outcome was Active.

For the origin of these results see ChEMBL document CHEMBL4014335, “Activation of Phenyl 4-(2-Oxo-3-alkylimidazolidin-1-yl)benzenesulfonates Prodrugs by CYP1A1 as New Antimitotics Targeting Breast Cancer Cells” (J Med Chem, 2017).
